# Source: PubChem
# KCNK3 block – human KCNK3 channel inhibition, primary screen. 0.84% of 340,000 active. AID 602410. CHO-KCNK3 thallium flux, FluxOR fluorescence; stronger effect = lower value. B-score at 10 µM;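 active = B-score under library mean minus 4 SD, starting fluorescence ratio at most library mean plus 5 SD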;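 also: more negative B-score means stronger inhibition of thallium flux through KCNK3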
# KCNK9 inh – blocks the human KCNK9 two-pore domain potassium channel | HEK293 KCNK9, FluxOR thallium flux fluorescence; stronger effect = lower value | B-score at 10 µM | 1.2% of 310,000 active;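 active = ratio B-score over 3 SD below the library mean, with starting fluorescence within 5 SD of its mean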;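 also: negative B-score means less thallium flux so channel inhibition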
# Target sequence (Q9NPC2 whole entry, looked up, the tested form may be a part): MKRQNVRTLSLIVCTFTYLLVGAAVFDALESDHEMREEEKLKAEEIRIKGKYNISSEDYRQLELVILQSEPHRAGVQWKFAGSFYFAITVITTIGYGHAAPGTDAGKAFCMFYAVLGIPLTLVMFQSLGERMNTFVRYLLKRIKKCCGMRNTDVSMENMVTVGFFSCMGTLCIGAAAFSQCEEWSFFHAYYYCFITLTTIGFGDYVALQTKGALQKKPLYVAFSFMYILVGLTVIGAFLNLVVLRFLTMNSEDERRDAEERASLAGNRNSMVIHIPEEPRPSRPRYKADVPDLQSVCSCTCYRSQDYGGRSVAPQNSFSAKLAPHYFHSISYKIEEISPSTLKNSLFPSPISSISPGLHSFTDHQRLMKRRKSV
# KCNQ1 pot – potentiators or activators of human KCNQ1 potassium channel; B-score at 10 µM; 0.35% of 310,000 active; AID 2648; P51787; CHO-K1 KCNQ1, thallium flux FluxOR fluorescence; stronger effect = higher value;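 active = fluorescence ratio B-score, a plate-corrected score, at least three library SD, with initial intensity B-score within 5 SD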
#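 assay system = KCNQ1-transfected CHO-K1 cells | medium = assay buffer with matched DMSO | probe or stimulus = depolarizing K+/Tl+ stimulus, K2SO4 and Tl2SO4 each 12.5 mM in 5x stock | dosing = single dose | incubation = dye 90 min, compound 20 min, room temperature | detection = kinetic FluxOR fluorescence, 10 s baseline plus 110 s post-stimulus | evaluation = ratio B score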
# Kir21 inh – inhibitors of mouse Kir2.1 inward-rectifier potassium channel | HEK293-Kir2.1, FluxOR thallium flux fluorescence; stronger effect = lower value | B-score at 10 µM | 0.85% of 310,000 active;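 active = fluorescence ratio B-score at or below minus 3 SD of library scores, with starting-brightness B-score within 2 SD, cut at about -4.2 in these data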;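 also: channel flux triggered by added potassium and thallium sulfate stimulus; B-score of peak minus minimum fluorescence over baseline after thallium stimulus; more negative B-score means stronger Kir2.1 block with less thallium influx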
# KCNQ1 inh – inhibitors of human KCNQ1 potassium channel; P51787; CHO-K1 KCNQ1, FluxOR thallium flux fluorescence; stronger effect = higher value; B-score at 10 µM; 1.3% of 310,000 active;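 active = compounds whose thallium flux B-score, printed positive for inhibition, exceeds three library SD while starting fluorescence stays within three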;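 also: channel opened by potassium depolarization with thallium stimulus after 20 min compound exposure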
# hERG rescue – hERG (human) protection from proarrhythmic block; Q12809; CHO-hERG, FluxOR thallium flux, dofetilide IC70 present; activation (rescue from dofetilide block), less the hit threshold, % at 10 µM; 0.51% of 310,000 active; AID 1511;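 active = activation above the mean of controls blocked by dofetilide plus 5 SD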;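 also: thallium influx through hERG after potassium depolarization seen as dye fluorescence rise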
# KCNK9 inh conf – confirmation of human KCNK9 potassium channel inhibitors; inhibition, % at 10 µM; AID 492992; HEK293 KCNK9 cells, FluxOR thallium flux fluorescence; 43% of 4,900 active; shares compounds with KCNK9 inh;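 active = thallium signal inhibited by more than 5 SD of the compound-free buffer control wells, on both duplicate plates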;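 also: 0% = assay buffer control wells without compound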
# Kir2-1 spec – mouse Kir2.1 off-target activity of KCNK9 modulators; inhibition, % at 10 µM; Kir2.1 cells, FluxOR thallium flux fluorescence; shares compounds with KCNK9 inh; 4% of 4,900 active;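 active = thallium signal drop more than 5 SD beyond the mean of the no-compound control wells, seen in both duplicate plates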;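 also: signal is fluorescence rise after thallium addition divided by baseline fluorescence; plate controls were assay buffer only for no effect and full block by chlorpromazine control for full effect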
# HEK293 Tl ctr – second check of KCNK9 modulator effects in non-induced HEK293 cells. shares compounds with KCNK9 inh. FluxOR thallium flux. inhibition, % at 10 µM. 40% of 4,900 active. AID 492997;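 active = thallium signal drop beyond 5 SD of the untreated control mean, on both duplicate plates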;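 also: plate controls were buffer only IC0 wells for no effect and SID17386958 at its maximal inhibitory level for full effect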
# Numbers without * were called inactive; i = inactive; / = not tested or not shown. Compounds with a hit are over-represented: about 3.7% of the library has one in this group of screens.
SMILES,KCNK3 block,KCNK9 inh,KCNQ1 pot,Kir21 inh,KCNQ1 inh,hERG rescue,KCNK9 inh conf,Kir2-1 spec,HEK293 Tl ctr
Cn1c2ccccc2c(=O)c2ccc(-c3ccc4c(c3)OCO4)cc21,i,-8.9*,i,1.9,i,-17,64%*,i,i
S=c1[nH]nc(-c2cccs2)n1/N=C/c1cn(-c2ccccc2)nc1-c1cccs1,i,i,i,-2.4,i,-14,/,/,/
Cc1ccc(CN2CCSc3ccc(C(=O)NC4CCN(Cc5ccccc5)CC4)cc32)cc1,i,i,i,-0.49,7*,-22,i,i,i
CCOc1ccc(N2CC(C(=O)NCCCc3ccccc3)CC2=O)cc1 (stereo not drawn),i,/,/,/,/,/,/,/,/
Cn1nnnc1Sc1ncnc2scc(-c3ccc(-c4ccccc4)cc3)c12,i,/,/,/,/,/,/,/,/
COc1ccc2cc(C(=O)C3CCCN(C(=O)c4cccnc4)C3)ccc2c1 (stereo not drawn),i,i,i,1.4,i,-11,/,/,/
COc1ccc(CN(C)C(=O)CCN2C(=O)c3ccccc3C2=O)c(OC)c1OC,i,i,i,1.3,i,-1,/,/,/
CC(C)(C)c1ccc(CN2N=C(/C=C/c3ccccc3)CCC2=O)cc1,i,i,i,0.11,i,-10,i,i,i
Cc1cc(C)c(S(=O)(=O)c2ccccc2C)c(OCC(C)(C)C)n1,i,-10*,i,-1.6,i,-8,44%*,i,53%*
Cc1ccc(-c2nn(-c3ccccc3)cc2/C=N/n2c(-c3cccs3)n[nH]c2=S)cc1,i,i,i,0.2,i,-8,i,i,i
COc1ccc(CCCc2nnc(SCC(=O)Nc3cc(C)ccc3C)o2)cc1,i,i,i,-2.8,i,1,i,i,i
c1ccc(C2CC(c3cccs3)=NN2c2ccccc2)cc1 (stereo not drawn),i,-8.7*,i,0.22,i,-14,48%*,i,i
O=C(NCc1ccc(F)cc1)c1cc(C(=O)C2CC2)c[nH]1,i,i,i,-1.7,i,-11,/,/,/
COc1ccc(-c2cc(C(=O)NCC(c3ccco3)N(C)C)c3ccccc3n2)cc1OC (stereo not drawn),i,i,i,0.05,i,-14,/,/,/
C=C(C)COc1ccc(-c2nc(N)ncc2Oc2ccc(OC)cc2)c(O)c1,i,i,i,-0.31,i,-13,/,/,/
COc1ccccc1OCCCOc1ccc([N+](=O)[O-])cc1Cl,i,i,i,0.36,i,-6,i,i,36%*
COc1cccc(-n2cc(CN(C)Cc3nc(Cc4cccc(F)c4)no3)cn2)c1,i,i,i,-0.38,i,-19,i,i,i
CN(CC(=O)NC(=O)NCc1ccccc1)Cc1ccc(Cl)cc1,i,i,i,-0.95,i,-4,i,i,i
Cc1cc(Nc2ccccc2)n(-c2ccc(C(=O)O)cc2)n1,i,i,i,-0.01,i,2,/,/,/
CCCc1nc(SCc2ccccn2)c2c(=O)n(C)c(=O)n(C)c2n1,i,i,i,0.1,i,-18,/,/,/
Cc1cc(C)n(C(=O)c2ccc(C)c(Br)c2)n1,i,i,i,-0.6,i,-7,i,i,i
Cc1ccccc1OCC(=O)NC(=S)Nc1cccc2cc(O)ccc12,i,-8.9*,i,1.4,i,-9,52%*,i,i
CCN(CC)S(=O)(=O)c1ccc(N2CCOCC2)c(NC(=O)CC23CC4CC(CC(Br)(C4)C2)C3)c1,i,i,i,-0.1,i,-1,i,i,i
O=C1C2C3C=CC(O3)C2C(=O)N1N=Cc1cccc2ccccc12 (stereo not drawn),i,/,/,/,/,/,/,/,/
CCOc1ccc(NC(=O)C2CCCN(c3cnccn3)C2)cc1 (stereo not drawn),i,i,i,0.88,i,-8,/,/,/
SMILES,KCNK3 block,KCNK9 inh,KCNQ1 pot,Kir21 inh,KCNQ1 inh,hERG rescue,KCNK9 inh conf,Kir2-1 spec,HEK293 Tl ctr
COc1cc(C)ccc1OCCCCOc1ccccc1C(C)=O,i,i,i,-2.1,i,-17,i,i,i
Cc1cccc(C(=O)OCC(=O)NCCNC(=O)COC(=O)c2cccc(C)c2C)c1C,i,i,i,0.39,i,-8,/,/,/
COc1cc(C)c(C(=O)Oc2cc(C)c(C(=O)O)c(O)c2C)c(OC)c1C,i,i,i,-0.02,i,-9,i,i,i
COc1cc(NS(=O)(=O)c2ccc(N/C=C(\C#N)c3nc4cc(Cl)ccc4o3)cc2)nc(OC)n1,i,i,i,0.21,i,-8,i,i,i
CC(=O)N1N=C(c2ccccc2)CC1c1cn(Cc2ccccc2)c2ccccc12 (stereo not drawn),i,-8.4*,i,0.12,i,-8,38%*,i,34%*
COCC(=O)NC1CC(C)(C)Cc2c1cnn2-c1ccc(F)cc1 (stereo not drawn),i,i,i,-1,i,-1,/,/,/
Cn1c(=O)c(=O)n(C)c2cc(S(=O)(=O)N3CCC(Cc4ccccc4)CC3)ccc21,i,i,i,2,i,-3,/,/,/
Cc1ccc(C)c(N2CCN(C(=O)C3CCCCN3S(=O)(=O)c3ccc(F)cc3)CC2)c1 (stereo not drawn),i,-19*,i,-0.1,i,-6,30%*,i,30%*
CCN1CC=C2C(C#N)=C(N)C(C#N)(C#N)C(CCc3ccccc3)C2C1 (stereo not drawn),i,/,/,/,/,/,/,/,/
Cc1c(OCC(=O)N[C@@H](Cc2c[nH]c3ccccc23)C(=O)O)ccc2c1oc(=O)c1ccccc12,i,i,i,-0.4,i,-10,/,/,/
Clc1ccc(/C=C/c2nc3ccccc3[nH]2)cc1,i,i,i,1.2,i,-7,/,/,/
COc1ccccc1NC(=O)Nc1nn(C)c2cccc(OC)c12,i,-11*,i,-0.3,i,-11,48%*,i,27%*
CC(C)(C)c1ccc(CN(Cc2ccco2)Cc2nnnn2C2CCCC2)cc1,i,-14*,i,-0.16,6*,-24,62%*,i,49%*
Cc1cc(C(=O)COC(=O)C2CCN(C(=O)c3ccc(Cl)cc3)CC2)c(C)n1CC1CCCO1 (stereo not drawn),i,i,i,-0.2,i,-15,i,i,i
N#C/C(=C/c1ccc(OCc2ccc(C(=O)O)cc2)c(Br)c1)c1cccc(F)c1,i,i,i,2.1,i,-11,i,i,i
CCOc1ccc2[nH]c(=O)c(CN(Cc3cccs3)C(CC)c3nnnn3C(C)(C)CC)cc2c1 (stereo not drawn),i,i,i,-0.23,i,-10,/,/,/
